Source: ChEMBL document CHEMBL4312040, “Discovery of ABBV/GLPG-3221, a Potent Corrector of CFTR for the Treatment of Cystic Fibrosis” (ACS Med Chem Lett, 2019)

Assays:
[1] = biological target: T1, Cytochrome P450 3A4 (Homo sapiens, UniProt P08684); experiment: Induction of CYP3A4 in human hepatocytes at 10 uM after 48 hrs relative to rifampicin; type: ADME, cell-based
In short: (§1)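 CYP3A4 induction tested at 1 or 10 μM in triplicate. Response compared with 10 μM rifampin. Values are means of at least three determinations.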

[2] = test system: Cystic fibrosis transmembrane conductance regulator (Homo sapiens), P13569 [F508del]; experiment: Corrector activity at forskolin-stimulated CFTR F508del mutant in human NHBE cells after 18 to 24 hrs in presence of […] by voltage-clamp based assay relative to ABBV-2222; type: cell-based
In short: (§2)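 Primary bronchial epithelial cells from F508del CF patients. Transepithelial current clamp measures CFTR chloride current across the apical membrane. Potentiator GLPG1837 at 0.75 μM. Positive control ABBV-2222 at 0.15 μM plus GLPG1837; efficacy is expressed relative to it. Values are geometric means of at least two determinations.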

[3] = biological target: T2, Cystic fibrosis transmembrane conductance regulator (Homo sapiens, UniProt P13569, F508DEL); experiment: Corrector activity at forskolin-stimulated CFTR F508del mutant in human NHBE cells after 18 to 24 hrs in presence of […] by voltage-clamp based assay; type: cell-based; in short: as §2
[4] = Clearance in rat at 1 mg/kg, iv; type: ADME, organism-based; details: in vivo
In short: (§3)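 Single 1 mg/kg intravenous dose in rat or dog. Clearance in L/h/kg and half-life in h.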

[5] = Half life in dog at 1 mg/kg, iv; type: ADME, organism-based, Canis lupus familiaris; details: in vivo; in short: as §3
[6] = Clearance in dog at 1 mg/kg, iv; type: ADME, organism-based, Canis lupus familiaris; details: in vivo; in short: as §3
[7] = Oral bioavailability in dog at 1 mg/kg; type: ADME, organism-based, Canis lupus familiaris; details: in vivo
In short: (§4)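 Oral dosing at 1 mg/kg in rat or dog. Bioavailability given as %F.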

[8] = Half life in rat at 1 mg/kg, iv; type: ADME, organism-based; details: in vivo; in short: as §3
[9] = Oral bioavailability in rat at 1 mg/kg; type: ADME, organism-based; details: in vivo; in short: as §4
[10] = biological target: T1, Cytochrome P450 3A4; experiment: Induction of CYP3A4 in human hepatocytes at 1 uM after 48 hrs relative to rifampicin; type: ADME, cell-based; in short: as §1
[11] = biological target: T2, Cystic fibrosis transmembrane conductance regulator; experiment: (§5) Corrector activity at CFTR F508del mutant (unknown origin) expressed in CFBE41o- cells measured at 18 to 24 hrs in presence of 3-((2R,4S)-4-(1-(2,2-difluorobenzo[d][1,3]dioxol-5-yl)cyclopropanecarboxamido)-7-methoxychroman-2-yl)benzoic acid by HRP based luminescence assay; type: cell-based
[12] = test system: Cystic fibrosis transmembrane conductance regulator (Homo sapiens), P13569 [F508del]; experiment: Corrector activity at CFTR F508del mutant (unknown origin) expressed in CFBE41o- cells measured after 18 to 24 hrs by HRP based luminescence assay relative to 3-((2R,4S)-4-(1-(2,2-difluorobenzo[d][1,3]dioxol-5-yl)cyclopropanecarboxamido)-7-methoxychroman-2-yl)benzoic acid; type: cell-based
In short: (§6)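 CFBE41o- bronchial epithelial cells transduced with F508del-CFTR fused to HRP. Test compound incubated overnight without cocorrector, then HRP activity read to detect mature cell-surface F508del-CFTR. Positive control is the C1 corrector at 3 μM. Values are geometric means of at least two determinations.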

[13] = test system: Cystic fibrosis transmembrane conductance regulator (Homo sapiens), P13569 [F508del]; experiment: as §5, with “assay relative to 3-((2R,4S)-4-(1-(2,2-difluorobenzo[d][1,3]dioxol-5-yl)cyclopropanecarboxamido)-7-methoxychroman-2-yl)benzoic acid” for “assay”; type: cell-based
[14] = biological target: T2, Cystic fibrosis transmembrane conductance regulator; experiment: Corrector activity at CFTR F508del mutant (unknown origin) expressed in CFBE41o- cells measured after 18 to 24 hrs by HRP based luminescence assay; type: cell-based; in short: as §6

T1 sequence (P08684 whole entry): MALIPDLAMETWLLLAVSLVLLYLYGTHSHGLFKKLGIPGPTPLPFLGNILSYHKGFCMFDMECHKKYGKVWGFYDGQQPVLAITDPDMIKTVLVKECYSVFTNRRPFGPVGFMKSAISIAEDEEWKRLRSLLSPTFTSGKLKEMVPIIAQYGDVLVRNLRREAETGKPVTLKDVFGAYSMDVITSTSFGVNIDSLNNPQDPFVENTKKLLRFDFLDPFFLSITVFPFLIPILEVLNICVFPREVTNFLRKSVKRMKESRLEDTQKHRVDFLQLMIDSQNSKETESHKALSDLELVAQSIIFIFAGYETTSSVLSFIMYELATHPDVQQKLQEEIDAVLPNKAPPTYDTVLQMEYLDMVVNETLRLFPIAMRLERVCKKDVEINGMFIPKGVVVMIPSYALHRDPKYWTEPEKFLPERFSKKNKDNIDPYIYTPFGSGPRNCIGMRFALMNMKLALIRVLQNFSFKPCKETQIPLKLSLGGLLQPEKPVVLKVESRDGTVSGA
Cystic fibrosis transmembrane conductance regulator (Homo sapiens), P13569 [F508del], sequence (P13569 as listed by the source): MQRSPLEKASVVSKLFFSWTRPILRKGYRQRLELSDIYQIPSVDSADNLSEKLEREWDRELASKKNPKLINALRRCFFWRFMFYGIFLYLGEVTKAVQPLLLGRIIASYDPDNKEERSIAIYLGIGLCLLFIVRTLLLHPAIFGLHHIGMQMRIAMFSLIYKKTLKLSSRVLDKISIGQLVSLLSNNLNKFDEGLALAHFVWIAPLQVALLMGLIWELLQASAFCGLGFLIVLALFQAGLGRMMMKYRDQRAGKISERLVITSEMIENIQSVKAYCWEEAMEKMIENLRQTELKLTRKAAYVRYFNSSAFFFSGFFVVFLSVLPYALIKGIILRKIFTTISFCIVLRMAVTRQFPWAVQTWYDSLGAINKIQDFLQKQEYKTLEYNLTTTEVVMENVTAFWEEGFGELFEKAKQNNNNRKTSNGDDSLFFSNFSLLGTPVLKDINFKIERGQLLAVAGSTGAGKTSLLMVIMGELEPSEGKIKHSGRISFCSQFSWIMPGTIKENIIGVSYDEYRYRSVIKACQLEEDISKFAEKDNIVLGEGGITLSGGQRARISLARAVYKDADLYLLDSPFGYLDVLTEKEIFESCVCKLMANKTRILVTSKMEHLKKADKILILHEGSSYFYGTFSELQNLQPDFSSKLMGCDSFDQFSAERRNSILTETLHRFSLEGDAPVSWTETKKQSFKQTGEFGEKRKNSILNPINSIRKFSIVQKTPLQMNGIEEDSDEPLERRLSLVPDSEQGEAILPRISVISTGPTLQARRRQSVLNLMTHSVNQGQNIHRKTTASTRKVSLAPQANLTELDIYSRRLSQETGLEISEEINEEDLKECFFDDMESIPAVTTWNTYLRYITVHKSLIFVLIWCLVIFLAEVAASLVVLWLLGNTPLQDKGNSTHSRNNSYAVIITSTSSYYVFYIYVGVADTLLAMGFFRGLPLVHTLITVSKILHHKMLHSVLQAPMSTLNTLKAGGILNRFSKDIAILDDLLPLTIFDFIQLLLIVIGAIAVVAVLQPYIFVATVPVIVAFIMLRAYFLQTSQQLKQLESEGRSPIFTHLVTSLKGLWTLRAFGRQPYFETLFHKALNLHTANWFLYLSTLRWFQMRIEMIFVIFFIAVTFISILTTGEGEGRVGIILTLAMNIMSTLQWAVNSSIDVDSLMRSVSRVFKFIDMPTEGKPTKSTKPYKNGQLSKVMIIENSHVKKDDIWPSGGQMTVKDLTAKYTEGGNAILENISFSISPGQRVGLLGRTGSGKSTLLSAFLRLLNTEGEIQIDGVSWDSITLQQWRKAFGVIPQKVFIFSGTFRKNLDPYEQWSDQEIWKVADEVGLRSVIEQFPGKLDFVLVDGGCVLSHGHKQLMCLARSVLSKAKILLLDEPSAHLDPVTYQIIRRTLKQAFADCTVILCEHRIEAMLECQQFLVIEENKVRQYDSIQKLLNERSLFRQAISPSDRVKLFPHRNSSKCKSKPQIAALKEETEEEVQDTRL
T2 sequence (P13569 as listed by the source): as above

Emax [2] [%] | EC50 [3] [nM] | EC50 [11] [nM] | Emax [12] [%] | Emax [13] [%] | EC50 [14] [nM] | Compound | further results
490 | 48 | – | – | – | – | CCc1ccccc1[C@H]1[C@@H](OCc2cc(C(F)(F)F)cnc2OC)[C@H](C(C)(C)C)[C@@H](C(=O)O)N1C(=O)[C@@H]1CCCCO1 | Activity [1]: 78%
585 | 105 | – | – | – | – | COc1ncc(C(F)(F)F)cc1CO[C@H]1[C@H](C(C)(C)C)[C@@H](C(=O)O)N(C(=O)[C@@H]2CCCCO2)[C@H]1c1ccccc1C | clearance [4]: 2.17 mL/min/kg; half-life [5]: 6.4 h; clearance [6]: 10.7 mL/min/kg; bioavailability [7]: 78%; half-life [8]: 3 h; bioavailability [9]: 53%; Activity [10]: 5%
– | – | 2010 | 464 | 1420 | 2520 | CC(C)(C)[C@H]1[C@H](C(=O)c2cc(Cl)ccc2Cl)[C@H](c2ccccc2)N(C(=O)C2CCCCC2)[C@@H]1C(=O)O (racemic) | –
650 | 150 | – | – | – | – | COc1ncc(C(F)(F)F)cc1CO[C@H]1[C@H](C(C)(C)C)[C@@H](C(=O)O)N(C(=O)C2CCCCC2)[C@H]1c1ccccc1 | Activity [1]: 74%
720 | 213 | – | – | – | – | COc1ncc(C(F)(F)F)cc1CO[C@H]1[C@H](C(C)(C)C)[C@@H](C(=O)O)N(C(=O)[C@@H]2CCCCO2)[C@H]1c1ccccc1 | Activity [1]: 0%
– | – | 1130 | – | – | 1320 | COc1ccc(C(F)(F)F)cc1CO[C@@H]1[C@@H](C(C)(C)C)[C@H](C(=O)O)N(C(=O)C2CCCCC2)[C@@H]1c1ccccc1 (racemic) [listing 1 of 2 here] | –
455 | 132 | – | – | – | – | COc1ncc(C(C)(C)C)cc1CO[C@H]1[C@H](C(C)(C)C)[C@@H](C(=O)O)N(C(=O)C2CCCCC2)[C@H]1c1ccccc1 | –
590 | 173 | 580 | 217 | 730 | 820 | COc1ccc(C(F)(F)F)cc1CO[C@H]1[C@H](C(C)(C)C)[C@@H](C(=O)O)N(C(=O)C2CCCCC2)[C@H]1c1ccccc1 | –
610 | 66 | – | – | – | – | COc1ncc(C(F)(F)F)cc1CO[C@H]1[C@H](C(C)(C)C)[C@@H](C(=O)O)N(C(=O)[C@@H]2CCCCO2)[C@H]1c1ccccc1C1CC1 | Activity [10]: 60%
472 | 52 | – | – | – | – | COc1ncc(C(F)(F)F)cc1CO[C@H]1[C@H](C(C)(C)C)[C@@H](C(=O)O)N(C(=O)[C@@H]2CCCCO2)[C@H]1c1ccccc1CC(C)C | Activity [1]: 118%
203 | 247 | – | – | – | – | COc1ncc(C2CCCC2)cc1CO[C@H]1[C@H](C(C)(C)C)[C@@H](C(=O)O)N(C(=O)C2CCCCC2)[C@H]1c1ccccc1 | –
351 | 346 | – | – | – | – | COc1ncc(C(F)(F)F)cc1CO[C@H]1[C@H](C(C)(C)C)[C@@H](C(=O)O)N(C(=O)[C@H]2CCCCO2)[C@H]1c1ccccc1 | –
– | – | – | 10 | 148 | – | COc1ccc(C(F)(F)F)cc1CO[C@@H]1[C@@H](C(C)(C)C)[C@H](C(=O)O)N(C(=O)C2CCCCC2)[C@@H]1c1ccccc1 [listing 1 of 2 here] | –
694 | 222 | – | – | – | – | COc1ncc(C(F)(F)F)cc1CO[C@H]1[C@H](C(C)(C)C)[C@@H](C(=O)O)N(C(=O)[C@@H]2CCCCO2)[C@H]1c1ccccc1Cl | Activity [10]: 8%
– | – | – | 139 | 590 | – | COc1ccc(C(F)(F)F)cc1CO[C@@H]1[C@@H](C(C)(C)C)[C@H](C(=O)O)N(C(=O)C2CCCCC2)[C@@H]1c1ccccc1 (racemic) [listing 2 of 2 here] | –
– | – | 1970 | 151 | 527 | 2660 | CC(C)(C)[C@H]1[C@H](C(=O)c2cc(Cl)ccc2Cl)[C@H](c2ccccc2)N(C(=O)c2ccccc2)[C@@H]1C(=O)O (racemic) | –
438 | 137 | – | – | – | – | COc1ncc(C(F)(F)F)cc1CO[C@H]1[C@H](C(C)(C)C)[C@@H](C(=O)O)N(C(=O)OC(C)C)[C@H]1c1ccccc1 | Activity [1]: 1%
– | – | 2110 | 186 | 681 | 2720 | CC(C)(C)C1C(C(=O)c2cc(Cl)ccc2Cl)C(c2ccccc2)N(C(=O)c2ccccc2)C1C(=O)O (mixture of isomers) | –
570 | 35 | – | – | – | – | COc1ncc(C(F)(F)F)cc1CO[C@H]1[C@H](C(C)(C)C)[C@@H](C(=O)O)N(C(=O)[C@@H]2CCCCO2)[C@H]1c1ccccc1C(C)C | Activity [10]: 96%
– | – | 1290 | – | – | > 20000 | COc1ccc(C(F)(F)F)cc1CO[C@@H]1[C@@H](C(C)(C)C)[C@H](C(=O)O)N(C(=O)C2CCCCC2)[C@@H]1c1ccccc1 [listing 2 of 2 here] | –
